The record followed here is PubChem BioAssay AID504354 (Broad Institute, 2011).

A number with no mark means an inactive call.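 How the source made its calls: active means curve reaches 10% of the strong reference activator's caspase signal at or below the top valid tested dose; inactive means signal moves in the opposite direction, or the rest.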

A short description of this assay: apoptosis induction in non-primed human MEWO line – cell-based, luminescence, dry powder, set 2, counter-screen for A1 inhibitor project, dose response (AID 504354). To be noted: MEWO cells (unprimed), caspase-Glo luminescence, 3 h, stronger effect = higher value; at 35 µM unless noted. In outline: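 Test system: unprimed MEWO cell line expressing A1 / Quantity: 2500 cells/well / Evaluation: caspase activity / Incubation: 3 h compound treatment at 37 °C, 1 h reagent at RT / Doses: compound delivered into wells by pin transfer / Detection: CaspaseGlo luminescence / Buffer or medium: RPMI-1640 growth medium with 10% FBS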
(Counterscreens check selectivity or assay interference.)
Consider `Cc1ccc(Nc2c([N+](=O)[O-])c(=O)oc3ccccc23)cc1`, for which the caspase activation was 1.87% [at 2.1 µM]. Under `O=c1oc2ccccc2c(N2CCCCC2)c1[N+](=O)[O-]` stands -1.32% [at 16 µM]; under `O=c1oc2ccccc2c(Sc2ccccc2)c1[N+](=O)[O-]`, -5.15%; under `Cn1c(=O)c([N+](=O)[O-])c(Nc2ccc(Cl)cc2)c2ccccc21`, 1.87% [at 1 µM].

For the compound `O=[N+]([O-])c1cnc2ccccc2c1Sc1ccccc1`, the caspase activation is 5.29% [at 16 µM]. For `O=c1oc2ccccc2c(Nc2cc(Cl)cc(Cl)c2)c1[N+](=O)[O-]`, the caspase activation was -1.06% [at 8 µM]. As for `CCOC(=O)N1CCN(c2c([N+](=O)[O-])c(=O)n(C)c3ccccc23)CC1`, the caspase activation is 2.35%. Regarding `CCSc1c([N+](=O)[O-])c(=O)oc2ccccc12`, the caspase activation was -0.935% [at 0.26 µM]. In the case of `Cn1c(=O)c([N+](=O)[O-])c(Oc2ccccc2)c2ccccc21`, the caspase activation is 2.97% [at 0.135 µM]. `Cn1c(=O)c([N+](=O)[O-])c(Cl)c2ccccc21`: the caspase activation was 4.66% [at 8 µM]. Consider `Cc1ccc(Nc2c([N+](=O)[O-])c(=O)n(C)c3ccccc23)cc1`, for which the caspase activation was 1.4% [at 1 µM]. `Cn1c(=O)c([N+](=O)[O-])c(-n2cnc3ccccc32)c2ccccc21`: the caspase activation is 1.87% [at 4.2 µM].

For `CN1C(=O)C(C)(C)N(Cc2ccccc2)c2ccccc21`, the caspase activation is 0.935% [at 2.1 µM].

For `O=c1oc2ccccc2c(Cl)c1[N+](=O)[O-]`, the caspase activation was -4.52% [at 16 µM].
